Bioassay records from PubChem.
Rows were chosen to be rich in hits. Some 3.1% of all compounds tested hit in one or more screens of this group.
MPTP block: inhibitors of mitochondrial permeability transition pore; isolated mouse mitochondria, Ca2+ swelling absorbance, 30 min; inhibition, % at 10 µM; 360,000 compounds, 1.4% hits;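 active means inhibition of 50% or more, scaled per plate between neutral and stimulator controls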
V-ATPase pH: regulators of yeast V-ATPase proton transport; S. cerevisiae, pHLuorin cytosolic pH fluorescence; response, % at 10 µM; 350,000 compounds, 0.37% hits; AID 504577; in the data active means response mostly above about 7.3%, no sharp cut-off; inactive means mostly below about 5.4%; further: actives read high
ADAM17 inh: inhibitors of human ADAM17. recombinant ADAM17, EDANS/DABCYL FRET peptide cleavage. inhibition, % at 6.95 µM. 370,000 compounds, 0.83% hits. AID 720648;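 active means inhibition above the mean of compounds lying between control limits plus 3 SD, set per campaign, cut at about 8.5% in these data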
ADAM10 inh: ADAM10 inhibition, QFRET primary screen. O14672. recombinant ADAM10, EDANS/DABCYL FRET peptide cleavage, 3 h. inhibition, % at 7 µM. 370,000 compounds, 0.62% hits. AID 720582;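 active means inhibition above a per-campaign cutoff equal to the mean of compounds falling between control-based bounds plus 3 SD, cut at about 20% in these data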
Target sequence (O14672 214-748 limits assumed): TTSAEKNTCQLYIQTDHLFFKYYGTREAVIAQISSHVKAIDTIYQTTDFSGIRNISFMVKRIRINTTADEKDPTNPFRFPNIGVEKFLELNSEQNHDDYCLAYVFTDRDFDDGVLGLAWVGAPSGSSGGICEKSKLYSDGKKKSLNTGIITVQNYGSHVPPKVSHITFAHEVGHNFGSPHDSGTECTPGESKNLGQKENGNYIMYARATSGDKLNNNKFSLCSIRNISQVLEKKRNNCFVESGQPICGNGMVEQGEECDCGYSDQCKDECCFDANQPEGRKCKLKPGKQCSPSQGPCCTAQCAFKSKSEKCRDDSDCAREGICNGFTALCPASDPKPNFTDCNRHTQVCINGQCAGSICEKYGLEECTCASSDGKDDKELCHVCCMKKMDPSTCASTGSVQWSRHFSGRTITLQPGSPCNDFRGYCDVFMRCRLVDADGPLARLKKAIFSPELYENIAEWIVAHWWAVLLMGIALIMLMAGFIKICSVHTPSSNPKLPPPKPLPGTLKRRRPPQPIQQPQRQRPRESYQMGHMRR
Lipid droplet: modulators of hepatic lipid droplet formation. AID 1656. inhibition, % at 6.5 µM. 240,000 compounds, 0.4% hits. AML12 mouse hepatocytes, oleate lipid droplets, BODIPY imaging;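 active means lipid droplet intensity inhibited by at least 50%, with more than 500 cells counted; inconclusive means wells with under 300 cells, treated as cytotoxic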
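Technique: fluorescence imaging, 20x objective, two fields per well / Assay system: AML12 hepatocytes (mouse) / Measure: % inhibition of lipid droplet signal / Doses: 6.5 µM single-point dosing / Incubation: overnight exposure / Reagent: 100 µM oleic acid challenge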
aDG glyco act: increases alpha dystroglycan glycosylation; Pro5-aDG cells, alpha-DG glycosylation AlphaScreen (IIH6); 0% Pro5, 100% B10-LARGE cell signal; activation, % at 10 µM; 360,000 compounds, 0.22% hits; AID 624168;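 active means activation of at least 8% versus controls, or a plate z-score of at least 8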;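 further: Pro5 are CHO cells carrying HIG-tagged alpha-DG that lacks glycosylation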
ADAM10 confirm: human ADAM10 inhibition, confirmation; shares compounds with ADAM10 inh; ADAM10 QFRET peptide cleavage, EDANS fluorescence; inhibition, % at 6.95 µM; 2,100 compounds, 1% hits; AID 743208;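 active means inhibition above about 20% chosen separately for each screening run, limit read from the data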
ADAM17 ctr: inhibits human ADAM17 in ADAM10 exosite counter-screen; shares compounds with ADAM10 inh; ADAM17 QFRET peptide cleavage, EDANS fluorescence; inhibition, % at 6.95 µM; 2,100 compounds, 0.5% hits; AID 743214;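 active means mean triplicate inhibition above the solvent-only control wells' mean plus 3 SD, cut at about 12% in these data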
Each line names hits and unclear results; the compound was inactive in the other large screens (follow-up assays come after a bar, where shown).

O=C(OCC#CCSc1nnc(-c2cccc3ccccc23)o1)c1ccc(OC(F)F)cc1	none (no result: MPTP block, V-ATPase pH, Lipid droplet, aDG glyco act)
COc1ccc(-n2cc(CNCCN3CCOC3=O)c(-c3ccccc3Cl)n2)cc1	none
Cc1ccccc1NCC(=O)N/N=C/c1ccc[nH]1	none (no result: MPTP block, V-ATPase pH, Lipid droplet, aDG glyco act)
Cc1ccc(CNC[C@@]23CO[C@H](c4ccc(Cl)cc4)N2[C@@H](c2ccc(Cl)cc2)SC3)o1	none (no result: MPTP block, V-ATPase pH, Lipid droplet, aDG glyco act)
CCNC(=O)NC(=O)C(C)OC(=O)c1ccc(-n2nc(SC)sc2=S)cc1 (stereo unspecified)	ADAM10 inh 22 | ADAM10 confirm inactive | ADAM17 ctr inactive
C/C(=N\Nc1nc2ccccc2s1)c1cccs1	ADAM10 inh 25 | ADAM10 confirm inactive | ADAM17 ctr inactive
CC1(Cc2ccc(F)cc2)C(=O)Nc2c(Cl)ccc(Cl)c21 (stereo unspecified)	none (no result: V-ATPase pH, Lipid droplet)
C#CCNC(=O)C[C@@H]1C(=O)N(Cc2ccc(OC)cc2)C2=CCN(C(=O)OC(C)(C)C)C[C@]21C(=O)OCC	none (no result: MPTP block, V-ATPase pH, Lipid droplet, aDG glyco act)
Cc1cccc(-c2cccc3c4c([nH]c23)[C@@H]2C[C@H]3[C@@H](C(=O)N2CC4)[C@H](C)ON3C)c1	none (no result: MPTP block, V-ATPase pH, Lipid droplet, aDG glyco act)
O=C(CSc1nnc(-c2ccncc2)n1-c1ccc(Cl)cc1)c1ccc(Cl)c(Cl)c1	none (no result: MPTP block, V-ATPase pH, Lipid droplet, aDG glyco act)
Cc1ccc(C(=O)Nc2ccccc2C(=O)NCc2ccccc2)cc1	none (no result: ADAM17 inh, ADAM10 inh)
Cc1nn(C)cc1CNC(=O)Nc1ccc(Br)cc1Cl	ADAM10 inh 85 | ADAM10 confirm inactive | ADAM17 ctr inactive
CCCC[C@H]1C2CC(OC(=O)Nc3ccccc3OC)C(C2)[C@H]2CCCCN21 (stereo partly specified)	none (no result: MPTP block, V-ATPase pH, Lipid droplet, aDG glyco act)
CN(CCc1ccccc1)C(=O)c1cc(COc2cccc(C(F)(F)F)c2)on1	ADAM10 inh 21 | ADAM10 confirm inactive | ADAM17 ctr inactive
O=C(NCCc1c[nH]c2ccccc12)OCc1cn(Cc2cccc(Cl)c2)nn1	none (no result: MPTP block, V-ATPase pH, Lipid droplet, aDG glyco act)
C[C@@H]1CN([C@H](C)CO)C(=O)c2cc(NC(=O)Nc3ccc(C(F)(F)F)cc3)ccc2O[C@H]1CN(C)C(=O)Nc1ccc(F)cc1	ADAM10 inh 35 (no result: Lipid droplet) | ADAM10 confirm inactive | ADAM17 ctr inactive
CC(=O)N[C@@H]1C[C@@H]2O[C@@H](CO)CC[C@@H]2O[C@@H]1CCc1ccc(C#CC2(O)CCCC2)cc1	none (no result: MPTP block, V-ATPase pH, Lipid droplet, aDG glyco act)
CC(C)(C)OC(=O)[C@H](Cc1ccccc1)NC(=O)c1nc[nH]c1C(=O)N1CCN(C(=O)OC(C)(C)C)CC1	none
COC(=O)C1CN(Cc2ccccc2)CCS(=O)(=O)N1Cc1cn(Cc2ccc(Cl)cc2)nn1 (stereo unspecified)	none (no result: MPTP block, V-ATPase pH, Lipid droplet, aDG glyco act)
CCc1c(C(=O)NNC(=S)Nc2ccc(S(=O)(=O)Nc3ncccn3)cc2)csc1C	ADAM10 inh 23 | ADAM10 confirm inactive | ADAM17 ctr inactive
CCCN(CCC)S(=O)(=O)c1ccc(C(=O)NCc2n[nH]c(=S)n2-c2ccc(Cl)c(Cl)c2)cc1	ADAM10 inh 24 | ADAM10 confirm inactive | ADAM17 ctr inactive
Cc1ccc(CN2C(C(=O)NC3CCCC3)CSCCS2(=O)=O)cc1 (stereo unspecified)	none (no result: MPTP block, V-ATPase pH, Lipid droplet, aDG glyco act)
COC(=O)[C@]12CCCCC=C1N(Cc1ccc(OC)cc1)C(=O)[C@@H]2CC(=O)N1CCC(c2ccccc2)CC1	none (no result: MPTP block, V-ATPase pH, Lipid droplet, aDG glyco act)
CC(=O)c1cccc(NC(=O)c2ccc3c(c2)CCN3S(=O)(=O)c2ccccc2)c1	ADAM10 inh 23 | ADAM10 confirm inactive | ADAM17 ctr inactive
COc1ccc(CCn2c(-c3ccc(C(C)(C)C)cc3)n[nH]c2=S)cc1OC	ADAM10 inh 24 | ADAM10 confirm inactive | ADAM17 ctr inactive
C/C(=N\OCC(=O)Nc1ccc(OC(F)(F)F)cc1)c1ccc2c(c1)OCCO2	ADAM10 inh 20 | ADAM10 confirm inactive | ADAM17 ctr inactive
C[C@@H]1CN([C@@H](C)CO)C(=O)c2cccc(NC(=O)Nc3ccc(F)cc3)c2O[C@@H]1CN(C)Cc1ccc(Oc2ccccc2)cc1	ADAM10 inh 21 (no result: Lipid droplet) | ADAM10 confirm inactive | ADAM17 ctr inactive
CCC(CO)Nc1cccc2c1S(=O)(=O)N(Cc1cn(Cc3cccc(F)c3)nn1)Cc1ccccc1O2 (stereo unspecified)	none (no result: MPTP block, V-ATPase pH, Lipid droplet, aDG glyco act)
O=C(CSc1nnc(-c2ccccc2)n1-c1ccccc1)Nc1ccccc1-c1ccccc1	none (no result: MPTP block, V-ATPase pH, Lipid droplet, aDG glyco act)
COc1ccc(Cl)cc1NC(=O)C(C)OC(=O)c1ccc(NS(=O)(=O)c2ccc3[nH]c(=O)[nH]c3c2)cc1 (stereo unspecified)	ADAM10 inh 22 | ADAM10 confirm inactive | ADAM17 ctr inactive
Nc1cnnc(N/N=C\c2ccccc2)c1Cl	none (no result: Lipid droplet)
COc1ccccc1NS(=O)(=O)c1cc(N/C(=N/S(=O)(=O)c2ccccc2)c2ccc(F)cc2)ccc1Cl	none (no result: Lipid droplet)
CC(O)(c1cccc(F)c1)c1nc(-c2csc3ccccc23)cs1 (stereo unspecified)	ADAM10 inh 23 (no result: V-ATPase pH, Lipid droplet) | ADAM10 confirm inactive | ADAM17 ctr inactive
Cc1ccsc1/C=N/NC(=O)c1nnn(-c2nonc2N)c1CN(C)c1ccccc1	ADAM10 inh 22 | ADAM10 confirm inactive | ADAM17 ctr inactive
Cc1c(C2(O)CCCCC2)[nH]c2ccc(C(F)(F)F)cc12	ADAM10 inh 20 (no result: Lipid droplet) | ADAM10 confirm inactive | ADAM17 ctr inactive
Cc1ccc(S(=O)(=O)NCCCc2ccc3c(c2)[C@]2(CCC[C@@H](OCc4ccccc4)[C@@H]2NC(=O)CCc2ccccc2)C(=O)N3Cc2ccccc2)cc1	none (no result: MPTP block, V-ATPase pH, Lipid droplet, aDG glyco act)
CCOC(=O)C1=NOC(C(=O)Nc2cc(C)cc(C)c2)(C(=O)C2CC2)C1 (stereo unspecified)	none (no result: MPTP block, V-ATPase pH, Lipid droplet, aDG glyco act)
c1ccc(-n2c(SCc3cccc4ccccc34)nnc2-c2ccncc2)cc1	none (no result: MPTP block, V-ATPase pH, Lipid droplet, aDG glyco act)
O=C(NCc1ccc(F)cc1)c1ccc(S(=O)(=O)Nc2cccc(C(F)(F)F)c2)cc1	ADAM10 inh 27 | ADAM10 confirm inactive | ADAM17 ctr inactive
O=C(NCc1ccc(OC(F)(F)F)cc1)c1cc(-c2ccccc2)nn1CC1CC(c2cccnc2)=NO1 (stereo unspecified)	ADAM10 inh 20 (no result: Lipid droplet) | ADAM10 confirm inactive | ADAM17 ctr inactive
O=C(NC(=S)Nc1ccccc1N1CCCC1)c1ccc(-c2cccc([N+](=O)[O-])c2)o1	ADAM10 inh 20 (no result: Lipid droplet) | ADAM10 confirm inactive | ADAM17 ctr inactive
CCOC(=O)Nc1nc(-c2ccccc2)c(C(=O)c2ccc(Cl)cc2)s1	ADAM10 inh 21, Lipid droplet inconclusive | ADAM10 confirm inactive | ADAM17 ctr inactive
N#CCC(CNc1ncc(C(F)(F)F)cc1Cl)OC(=O)c1cccc([N+](=O)[O-])c1 (stereo unspecified)	ADAM10 inh 21 | ADAM10 confirm inactive | ADAM17 ctr inactive
Cc1ccc(NC(=O)COc2ccc(N(C)S(=O)(=O)c3ccc(F)cc3)cc2)cc1	none (no result: Lipid droplet)
Cc1cccc(C)c1OCC(=O)Nc1ccccc1N1CCCCC1	none
CCOC(=O)N1CCN(C(=O)C[C@@H]2C(=O)N3CCCC4=C3[C@@]2(C(=O)OC)CCCC4)CC1	none (no result: MPTP block, V-ATPase pH, Lipid droplet, aDG glyco act)
CCOC(=O)c1[nH]c(C)c(C(=O)NCc2ccc(OC)cc2)c1C	ADAM10 inh 68 (no result: Lipid droplet) | ADAM10 confirm inactive | ADAM17 ctr inactive
